The record followed here is ChEMBL document CHEMBL2331489, “Novel cinnoline-based inhibitors of LRRK2 kinase activity” (Bioorg Med Chem Lett, 2013).

Data set [1] addresses T1, Leucine-rich repeat serine/threonine-protein kinase 2 (Homo sapiens, UniProt Q5S007, G2019S). In words: Inhibition of LRRK2 G2019S mutant (unknown origin) transfected in HEK293 cells assessed as inhibition of S935 phosphorylation. Type of data set: cell-based.
Data set [2] deals with T1, Leucine-rich repeat serine/threonine-protein kinase 2. In words: Inhibition of GST-tagged LRRK2 G2019S mutant (970 to 2527 amino acid residues) (unknown origin) assessed as inhibition of biotinylated-LRRKtide phosphorylation by HTRF assay in presence of ATP. (In general: In TR-FRET formats the signal depends on donor and acceptor labels being close together.)
Data set [3] concerns the target Leucine-rich repeat serine/threonine-protein kinase 2 (Homo sapiens, UniProt Q5S007). The data set is described as follows: Inhibition of wild type GST-tagged LRRK2 (970 to 2527 amino acid residues) (unknown origin) assessed as inhibition of biotinylated-LRRKtide phosphorylation by HTRF assay in presence of ATP.
For data set [4], the target named is Macrophage colony-stimulating factor 1 receptor (Homo sapiens, UniProt P07333). The data set is described as follows: Inhibition of CSF1R (unknown origin) by TR-FRET assay in presence of ATP.
Sequence of Macrophage colony-stimulating factor 1 receptor (P07333 whole entry): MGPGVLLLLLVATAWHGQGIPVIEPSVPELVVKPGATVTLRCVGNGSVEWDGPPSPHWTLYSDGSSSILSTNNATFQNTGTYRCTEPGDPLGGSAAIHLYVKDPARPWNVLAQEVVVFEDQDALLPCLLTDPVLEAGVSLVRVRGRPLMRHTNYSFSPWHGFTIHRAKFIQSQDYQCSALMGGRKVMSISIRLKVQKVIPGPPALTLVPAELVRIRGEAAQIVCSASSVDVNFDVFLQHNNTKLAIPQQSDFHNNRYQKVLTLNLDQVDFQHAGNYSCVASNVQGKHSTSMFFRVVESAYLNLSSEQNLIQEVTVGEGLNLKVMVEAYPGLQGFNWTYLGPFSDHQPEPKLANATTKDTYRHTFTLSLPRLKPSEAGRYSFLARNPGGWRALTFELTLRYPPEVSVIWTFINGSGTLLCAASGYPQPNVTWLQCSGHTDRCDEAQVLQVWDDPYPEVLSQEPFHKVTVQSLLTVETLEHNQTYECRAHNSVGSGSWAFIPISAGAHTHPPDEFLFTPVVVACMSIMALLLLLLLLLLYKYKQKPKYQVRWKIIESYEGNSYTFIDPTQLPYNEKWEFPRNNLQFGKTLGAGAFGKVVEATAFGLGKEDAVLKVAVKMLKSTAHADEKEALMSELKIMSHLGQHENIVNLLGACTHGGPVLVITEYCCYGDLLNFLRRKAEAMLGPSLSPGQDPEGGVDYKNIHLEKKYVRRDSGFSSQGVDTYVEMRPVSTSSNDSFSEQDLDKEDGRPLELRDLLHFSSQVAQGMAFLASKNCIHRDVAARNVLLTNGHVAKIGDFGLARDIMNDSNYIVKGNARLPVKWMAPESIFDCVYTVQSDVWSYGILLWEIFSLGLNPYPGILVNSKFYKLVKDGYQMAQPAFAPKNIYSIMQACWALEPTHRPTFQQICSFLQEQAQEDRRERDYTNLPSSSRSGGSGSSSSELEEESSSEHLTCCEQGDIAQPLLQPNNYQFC
Data set [5] has as its target Platelet-derived growth factor receptor alpha (Homo sapiens, UniProt P16234). In words: Inhibition of PDGFRalpha (unknown origin) by TR-FRET assay in presence of ATP.
In data set [6] the target is ATP-dependent translocase ABCB1 (Homo sapiens, UniProt P08183). The data set is described as follows: Inhibition of MDR1 (unknown origin) transfected in MDCK cells. Type of data set: cell-based.
Sequence of ATP-dependent translocase ABCB1 (P08183 whole entry): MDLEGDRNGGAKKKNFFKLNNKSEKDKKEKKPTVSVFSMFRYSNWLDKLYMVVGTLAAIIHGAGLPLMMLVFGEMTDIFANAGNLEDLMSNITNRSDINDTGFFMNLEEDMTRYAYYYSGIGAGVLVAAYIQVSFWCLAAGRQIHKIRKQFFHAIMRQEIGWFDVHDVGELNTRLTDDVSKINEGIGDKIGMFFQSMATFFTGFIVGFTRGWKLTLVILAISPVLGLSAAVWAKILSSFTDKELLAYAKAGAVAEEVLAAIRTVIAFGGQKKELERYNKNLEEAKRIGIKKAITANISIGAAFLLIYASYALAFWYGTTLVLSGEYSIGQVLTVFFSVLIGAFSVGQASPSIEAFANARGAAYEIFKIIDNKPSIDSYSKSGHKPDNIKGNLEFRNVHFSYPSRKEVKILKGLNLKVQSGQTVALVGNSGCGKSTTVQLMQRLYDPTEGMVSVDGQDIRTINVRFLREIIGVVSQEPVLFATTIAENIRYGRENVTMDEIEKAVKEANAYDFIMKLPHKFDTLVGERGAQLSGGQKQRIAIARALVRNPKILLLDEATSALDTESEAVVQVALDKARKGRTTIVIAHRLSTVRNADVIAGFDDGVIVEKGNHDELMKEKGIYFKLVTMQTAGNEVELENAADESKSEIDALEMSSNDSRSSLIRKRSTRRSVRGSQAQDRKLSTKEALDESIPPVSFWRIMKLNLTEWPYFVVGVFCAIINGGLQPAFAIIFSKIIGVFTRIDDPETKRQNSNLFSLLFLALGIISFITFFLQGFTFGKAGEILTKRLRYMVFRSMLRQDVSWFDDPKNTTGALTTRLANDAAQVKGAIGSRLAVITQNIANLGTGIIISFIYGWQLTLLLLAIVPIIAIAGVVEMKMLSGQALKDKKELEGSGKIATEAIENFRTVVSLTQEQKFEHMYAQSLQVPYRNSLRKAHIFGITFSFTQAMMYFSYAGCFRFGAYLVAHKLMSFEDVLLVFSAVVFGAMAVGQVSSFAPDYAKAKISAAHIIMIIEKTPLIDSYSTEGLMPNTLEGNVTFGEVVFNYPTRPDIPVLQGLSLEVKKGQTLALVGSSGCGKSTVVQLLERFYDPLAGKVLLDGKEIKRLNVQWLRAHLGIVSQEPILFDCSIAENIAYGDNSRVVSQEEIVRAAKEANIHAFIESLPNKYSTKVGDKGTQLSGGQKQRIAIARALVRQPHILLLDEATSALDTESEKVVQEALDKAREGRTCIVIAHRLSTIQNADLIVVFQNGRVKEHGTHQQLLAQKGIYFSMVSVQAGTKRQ
Data set [7] relates to Mus musculus. In words: Inhibition of P-gp in Mdr1(a/b) knock out and P-gp competent FVB mouse at 1 mg/kg, iv. Type of data set: functional, organism-based. Details: dose 1 mg/kg. Summed up:
(§1)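 FVB mice, both Mdr1a/b (-/-) and P-gp-competent wild-type, were given a single 1 mg/kg IV dose. Brain and plasma concentrations were measured 5 min after dosing. Brain uptake was expressed as the brain-to-plasma concentration ratio (Kp). In vivo P-gp efflux was assessed by comparing the knockout and wild-type strains.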

A short description of data set [8]: Ratio of drug level in brain to plasma in Mdr1(a/b) knock out and P-gp competent FVB mouse at 1 mg/kg, iv at 5 mins. Type of data set: ADME, organism-based. The settings on record: read-out: BPR. Details: dose 1 mg/kg, route intravenous. Summed up: as §1
Data set [9] relates to Brain. The data set is described as follows: Drug uptake in Mdr1(a/b) knock out and P-gp competent FVB mouse brain at 1 mg/kg, iv at 5 mins. The class given is ADME, organism-based. Details: dose 1 mg/kg, route intravenous. Conditions: in vivo. Summed up: as §1

As a reminder, the pEC50 is the EC50 on a negative log10 scale, so that one unit is a factor of ten. In general, pIC50 refers to −log10 of the IC50, conventionally taken in molar units.

pEC50, pIC50: −log10 of the molar value. Active and inactive are the calls of the source. The calls are words filed in the database; no cut-off is given here.

Sequence of Leucine-rich repeat serine/threonine-protein kinase 2 (Homo sapiens, UniProt Q5S007) (Q5S007 whole entry, the tested form may be a part): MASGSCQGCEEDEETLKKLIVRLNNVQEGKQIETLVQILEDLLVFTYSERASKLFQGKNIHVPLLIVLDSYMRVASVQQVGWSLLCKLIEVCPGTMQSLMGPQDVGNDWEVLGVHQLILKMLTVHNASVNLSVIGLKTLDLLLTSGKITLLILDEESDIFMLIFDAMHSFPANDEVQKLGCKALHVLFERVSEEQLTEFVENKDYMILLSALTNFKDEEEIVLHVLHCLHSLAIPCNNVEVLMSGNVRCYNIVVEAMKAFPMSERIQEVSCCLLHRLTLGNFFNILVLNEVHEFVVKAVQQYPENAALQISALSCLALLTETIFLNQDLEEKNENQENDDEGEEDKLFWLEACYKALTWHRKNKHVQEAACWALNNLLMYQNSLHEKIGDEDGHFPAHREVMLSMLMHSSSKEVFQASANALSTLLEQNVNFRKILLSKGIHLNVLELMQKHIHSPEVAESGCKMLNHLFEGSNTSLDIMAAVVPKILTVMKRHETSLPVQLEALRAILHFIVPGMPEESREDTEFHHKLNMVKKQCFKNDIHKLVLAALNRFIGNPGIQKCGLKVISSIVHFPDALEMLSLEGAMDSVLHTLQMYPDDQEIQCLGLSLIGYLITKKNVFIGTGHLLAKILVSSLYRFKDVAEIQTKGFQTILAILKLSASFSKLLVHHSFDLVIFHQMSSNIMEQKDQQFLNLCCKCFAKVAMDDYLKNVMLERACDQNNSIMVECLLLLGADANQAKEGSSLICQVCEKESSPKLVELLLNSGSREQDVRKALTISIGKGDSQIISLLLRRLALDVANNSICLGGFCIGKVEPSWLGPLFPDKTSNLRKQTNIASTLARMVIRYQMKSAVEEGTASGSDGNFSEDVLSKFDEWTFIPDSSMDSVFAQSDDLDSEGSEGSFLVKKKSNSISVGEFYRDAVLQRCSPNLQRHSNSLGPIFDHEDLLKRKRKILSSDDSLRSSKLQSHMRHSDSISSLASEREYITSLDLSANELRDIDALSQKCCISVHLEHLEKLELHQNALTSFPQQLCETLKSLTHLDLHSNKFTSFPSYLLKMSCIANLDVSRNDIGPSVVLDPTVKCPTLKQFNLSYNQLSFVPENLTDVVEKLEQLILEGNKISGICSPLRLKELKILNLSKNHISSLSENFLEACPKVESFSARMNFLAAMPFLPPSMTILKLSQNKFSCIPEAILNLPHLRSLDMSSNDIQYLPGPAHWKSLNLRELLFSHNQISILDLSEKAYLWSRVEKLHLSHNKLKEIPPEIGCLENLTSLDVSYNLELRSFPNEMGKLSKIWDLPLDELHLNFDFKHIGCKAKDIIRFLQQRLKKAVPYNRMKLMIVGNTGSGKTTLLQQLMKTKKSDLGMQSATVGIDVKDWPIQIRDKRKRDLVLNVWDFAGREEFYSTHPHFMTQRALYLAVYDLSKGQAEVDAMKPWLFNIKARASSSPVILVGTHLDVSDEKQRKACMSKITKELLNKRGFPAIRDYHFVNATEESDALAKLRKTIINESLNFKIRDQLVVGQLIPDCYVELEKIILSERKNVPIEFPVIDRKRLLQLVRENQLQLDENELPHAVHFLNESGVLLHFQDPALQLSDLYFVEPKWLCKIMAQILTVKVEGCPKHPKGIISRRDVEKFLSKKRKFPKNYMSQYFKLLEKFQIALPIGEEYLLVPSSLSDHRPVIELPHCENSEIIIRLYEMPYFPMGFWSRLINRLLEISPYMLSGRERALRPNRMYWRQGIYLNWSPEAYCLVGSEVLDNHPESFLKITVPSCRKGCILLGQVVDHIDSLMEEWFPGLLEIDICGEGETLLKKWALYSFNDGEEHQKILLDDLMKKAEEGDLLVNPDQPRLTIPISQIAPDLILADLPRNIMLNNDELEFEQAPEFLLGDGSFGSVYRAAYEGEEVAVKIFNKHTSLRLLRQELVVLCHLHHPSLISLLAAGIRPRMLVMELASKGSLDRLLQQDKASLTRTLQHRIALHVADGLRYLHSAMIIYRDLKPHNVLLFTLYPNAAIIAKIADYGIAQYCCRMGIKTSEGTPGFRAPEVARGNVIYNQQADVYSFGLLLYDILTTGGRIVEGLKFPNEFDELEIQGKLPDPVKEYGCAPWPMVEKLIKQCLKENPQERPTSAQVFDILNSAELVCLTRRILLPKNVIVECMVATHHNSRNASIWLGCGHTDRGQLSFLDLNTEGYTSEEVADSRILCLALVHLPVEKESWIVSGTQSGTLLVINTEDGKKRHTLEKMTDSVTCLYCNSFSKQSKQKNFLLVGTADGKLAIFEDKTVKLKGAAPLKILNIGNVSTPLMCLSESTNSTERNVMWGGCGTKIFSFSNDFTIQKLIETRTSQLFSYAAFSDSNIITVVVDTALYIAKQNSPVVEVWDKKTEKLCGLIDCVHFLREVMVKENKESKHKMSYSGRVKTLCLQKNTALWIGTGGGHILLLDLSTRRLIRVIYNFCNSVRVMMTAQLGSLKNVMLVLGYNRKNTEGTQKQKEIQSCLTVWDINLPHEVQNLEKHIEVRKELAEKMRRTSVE
T1 sequence (Q5S007 whole entry G2019S, the tested form may be a part): as the sequence (Q5S007 whole entry, the tested form may be a part) above, with G2019S counted along it

On to `CC(C)Nc1c(C(N)=O)nnc2cc(-c3cnsc3)ccc12`, for which, in data set [1], the negative logarithm of the EC50 (pEC50) was 6.54. For the same compound, the figures for the pIC50 in [2] and in data set [3] were 7.70 and 7.85, respectively. Turning to `CS(=O)(=O)c1ccc(-c2ccc3c(N)c(C(N)=O)nnc3c2)cc1`, the pIC50 in [2] is 6.53.

For `CS(=O)(=O)c1ccc(-c2ccc3c(NC4CCOC4)c(C(N)=O)nnc3c2)cc1` (racemic), the pIC50 in [2] was 7.28. Turning to `CC(C)Nc1c(C(N)=O)nnc2cc(-c3ccc(S(C)(=O)=O)cc3)ccc12`, in [1], the pEC50 was 6.66. Also, the results for the negative logarithm of the IC50 (pIC50) in [4], in [5] and in data set [2] were 7.92, 6.58 and 7.57, respectively. As to `CC(C)Nc1c(C(N)=O)nnc2ccc(-c3cnn(C)c3)cc12`, the pIC50 in data set [2] is 6.37.

Take `CS(=O)(=O)c1ccc(-c2ccc3c(NCC4CC4)c(C(N)=O)nnc3c2)cc1`: the negative logarithm of the IC50 (pIC50) in data set [2] was 7.57. The same measure, in the same setting: the same measure for `CNC(=O)c1nnc2cc(-c3ccc(S(C)(=O)=O)cc3)ccc2c1N[C@H](C)C1CC1`: 6.61; for `NC(=O)c1nnc2cc(-c3ccncc3)ccc2c1NCCCO`: 6.79. With `CC(C)Nc1c(C(N)=O)nnc2cc(N3CCN(C)CC3)ccc12`, in [2], the pIC50 was 7.23.

On to `CS(=O)(=O)c1ccc(-c2ccc3c(NC4CCOCC4)c(C(N)=O)nnc3c2)cc1`, for which, in [2], the negative logarithm of the IC50 (pIC50) is 7.49. In the case of `CC(C)Nc1c(C(N)=O)nnc2cc(-c3cnn(C)c3)ccc12`, the pIC50 in [2] is 7.92.

With `CC[C@@H](C)Nc1c(C(N)=O)nnc2cc(-c3ccc(S(C)(=O)=O)cc3)ccc12`, in data set [1], the negative-log EC50 (pEC50) is 7.14. The negative logarithm of the IC50 (pIC50) was 8.40 in data set [2] and 9.00 in [3]. `CC(C)Nc1c(C(N)=O)nnc2cc(-c3cn[nH]c3)ccc12`: the negative-log IC50 (pIC50) in data set [2] was 7.74; in [3], 7.92. Turning to `CNc1c(C(N)=O)nnc2cc(-c3ccc(S(C)(=O)=O)cc3)ccc12`, the negative logarithm of the IC50 (pIC50) in data set [2] was 7.25.

As to `CS(=O)(=O)c1ccc(-c2ccc3c(Nc4ccccc4)c(C(N)=O)cnc3c2)cc1`, the pIC50 in data set [3] was 6.11. Consider `Cc1c(-c2ccncc2)ccc2c(NC(C)C)c(C(N)=O)nnc12`, for which the negative-log IC50 (pIC50) in [2] is 5.60; in data set [3] it was 5.49. Turning to `CS(=O)(=O)c1ccc(-c2ccc3c(NC4CC4)c(C(N)=O)nnc3c2)cc1`, the pIC50 is 7.28 in [2] and 7.31 in data set [3]. As for `C[C@@H](Nc1c(C(N)=O)nnc2cc(-c3ccncc3)ccc12)C1CC1`, the pEC50 in data set [1] was 7.21. Besides, in data set [6], the “inhibition (INH)” value was “Active”. Moreover, the inhibition entry in [7] is “Active”. For the same compound, the Kp at 5 min in data set [8] was determined as 1.5. For the same compound, the negative logarithm of the IC50 (pIC50) in [2] is 8.22; in data set [3] it was 8.70. Besides, in [9], the Drug uptake entry is reported as “Active”. With `CCNc1c(C(N)=O)nnc2cc(-c3ccc(S(C)(=O)=O)cc3)ccc12`, in data set [2], the negative-log IC50 (pIC50) was 7.26.

Take `NC(=O)c1nnc2cc(-c3ccncc3)ccc2c1NCCO`: in data set [2], the pIC50 was 6.58. On the same count and under the same terms, the same measure for `CNC(=O)c1nnc2cc(-c3ccc(S(C)(=O)=O)cc3)ccc2c1NC(C)C`: 6.38.
